Measurements from ChEMBL document CHEMBL4024773, “The Magic of Crystal Structure-Based Inhibitor Optimization: Development of a Butyrylcholinesterase Inhibitor with Picomolar Affinity and in Vivo Activity” (J Med Chem, 2018).
Active and inactive are the calls of the source. The calls are words filed in the database; no cut-off is given here.

Tests used:
[1] = human, hepatocytes, 2 h
Cholinesterase [2] = molecular target: T1, Cholinesterase (Homo sapiens, UniProt P06276); assay: Competitive inhibition of recombinant human BChE using butyrylthiocholine iodide as substrate at pH 8 by stopped flow assay
T1 sequence (P06276 whole entry): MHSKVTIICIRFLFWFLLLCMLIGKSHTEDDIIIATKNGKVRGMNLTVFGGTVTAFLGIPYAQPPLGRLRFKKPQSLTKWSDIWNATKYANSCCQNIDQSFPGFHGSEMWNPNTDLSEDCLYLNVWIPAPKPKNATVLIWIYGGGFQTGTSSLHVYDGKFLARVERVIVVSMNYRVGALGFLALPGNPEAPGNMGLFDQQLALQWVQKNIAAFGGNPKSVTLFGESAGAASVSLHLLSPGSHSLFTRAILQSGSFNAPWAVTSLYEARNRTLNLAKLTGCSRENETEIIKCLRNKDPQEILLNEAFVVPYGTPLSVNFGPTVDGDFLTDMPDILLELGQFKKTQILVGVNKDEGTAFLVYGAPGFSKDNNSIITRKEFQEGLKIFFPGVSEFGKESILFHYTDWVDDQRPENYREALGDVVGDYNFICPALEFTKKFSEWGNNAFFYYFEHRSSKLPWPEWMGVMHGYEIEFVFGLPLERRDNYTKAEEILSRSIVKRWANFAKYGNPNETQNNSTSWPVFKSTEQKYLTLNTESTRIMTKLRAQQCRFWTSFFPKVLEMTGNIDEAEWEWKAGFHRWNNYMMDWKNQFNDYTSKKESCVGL

Cholinesterase [3] = molecular target: T1, Cholinesterase; assay: Inhibition of recombinant human BChE using butyrylthiocholine iodide as substrate preincubated for 300 secs followed by substrate addition measured for 1 min by Ellman's method
Acetylcholinesterase = molecular target: T2, Acetylcholinesterase (Mus musculus, UniProt P21836); assay: Inhibition of mouse AChE using acetylthiocholine iodide as substrate preincubated for 300 secs followed by substrate addition measured for 1 min by Ellman's method
T2 sequence (P21836 whole entry): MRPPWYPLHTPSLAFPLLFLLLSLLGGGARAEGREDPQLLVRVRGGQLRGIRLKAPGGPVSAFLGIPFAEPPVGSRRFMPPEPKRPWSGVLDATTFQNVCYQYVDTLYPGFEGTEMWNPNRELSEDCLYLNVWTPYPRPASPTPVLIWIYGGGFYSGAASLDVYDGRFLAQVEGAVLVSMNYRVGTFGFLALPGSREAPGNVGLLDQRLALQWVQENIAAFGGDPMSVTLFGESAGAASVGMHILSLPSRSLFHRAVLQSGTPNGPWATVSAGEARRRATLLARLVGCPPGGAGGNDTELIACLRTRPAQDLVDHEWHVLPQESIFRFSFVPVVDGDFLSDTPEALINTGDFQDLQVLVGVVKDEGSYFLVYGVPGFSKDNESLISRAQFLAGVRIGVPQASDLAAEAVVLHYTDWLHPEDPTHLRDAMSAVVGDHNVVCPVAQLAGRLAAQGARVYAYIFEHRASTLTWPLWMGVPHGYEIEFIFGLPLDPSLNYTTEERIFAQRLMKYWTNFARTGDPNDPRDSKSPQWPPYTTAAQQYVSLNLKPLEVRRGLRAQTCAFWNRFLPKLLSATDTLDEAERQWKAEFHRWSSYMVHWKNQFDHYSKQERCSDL
How it was run: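 Inhibition of murine AChE measured by the Ellman method with acetylthiocholine iodide as substrate. IC50 determined only where inhibition reached at least 50% at 10 µM. Otherwise recorded as IC50 >10 µM.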

[4] = molecular target: Butyrylcholinesterase (Rattus norvegicus) (UniProt Q9JKC1); conditions: 300 uM
Chain of Butyrylcholinesterase (Rattus norvegicus) (Q9JKC1 as listed by the source): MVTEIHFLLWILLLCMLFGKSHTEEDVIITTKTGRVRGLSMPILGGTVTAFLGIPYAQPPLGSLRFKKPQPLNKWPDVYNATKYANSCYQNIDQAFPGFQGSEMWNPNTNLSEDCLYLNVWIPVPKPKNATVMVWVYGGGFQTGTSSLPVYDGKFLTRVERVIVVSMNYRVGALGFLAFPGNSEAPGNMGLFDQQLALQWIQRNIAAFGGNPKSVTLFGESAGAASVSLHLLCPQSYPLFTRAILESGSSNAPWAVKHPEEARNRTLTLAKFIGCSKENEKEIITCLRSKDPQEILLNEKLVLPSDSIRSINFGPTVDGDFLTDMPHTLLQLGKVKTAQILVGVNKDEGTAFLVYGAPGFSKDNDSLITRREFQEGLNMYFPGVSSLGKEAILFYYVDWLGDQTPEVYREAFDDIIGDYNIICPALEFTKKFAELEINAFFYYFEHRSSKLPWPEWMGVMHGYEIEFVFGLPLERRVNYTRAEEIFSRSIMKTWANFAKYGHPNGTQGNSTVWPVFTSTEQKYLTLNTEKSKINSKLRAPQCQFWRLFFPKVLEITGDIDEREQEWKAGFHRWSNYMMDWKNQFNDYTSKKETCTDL

Mus musculus [5] = assay: Reversal of scopolamine-induced memory impairment in C57BL/6J mouse assessed as decrease in traveled distance to reach the escape platform at 10 mg/kg, ip administered 60 mins prior to test post scopolamine challenge measured on day 7 by Morris water maze test; type: functional, organism-based
Mus musculus [6] = assay: Reversal of scopolamine-induced memory loss in C57BL/6J mouse assessed as decrease in escape latency time at 10 mg/kg, ip administered 60 mins prior to test post scopolamine-challenge measured on day 7 by Morris water maze test; type: functional, organism-based
[7] = Drug level in cryopreserved human hepatocytes treated with HCl salt of (+/-)-N-((1-(2,3-Dihydro-1H-inden-2-yl)piperidin-3-yl)methyl)-N-(2-(dimethylamino)ethyl)-2-naphthamide Dichloride at 1 uM after 120 mins by HPLC-MS/MS analysis; type: ADME, cell-based, Hepatocyte; conditions: 2 h
How it was run: (§1)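 Flurazepam, naloxone and propranolol, which are high-extraction […] references, served as positive controls.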

[8] = Protein binding in human plasma at 10 uM after 4 hrs by HPLC-MS/MS analysis; type: ADME, cell-free; conditions: read-out: PPB (converted)
in vitro [9] = conditions: human, SH-SY5Y cells
[10] = Apparent intrinsic clearance in cryopreserved human hepatocytes assessed per million cells at 1 uM after 120 mins by HPLC-MS/MS analysis; type: ADME, cell-based, Hepatocyte; conditions: 2 h
How it was run: as §1

Mus musculus [11] = assay: Toxicity in Albino Swiss CD-1 mouse assessed as acute adverse cholinergic effects at 30 mg/kg, ip; type: organism-based; conditions: in vivo
How it was run: (§2)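 Mice were given 30 mg/kg intraperitoneally, the same dose used in the Morris water-maze task. Safety was assessed with a locomotor activity test monitored over time, rotarod at 6, 18 and 24 rpm, and observation for acute cholinergic adverse signs.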

Mus musculus [12] = assay: Toxicity in Albino Swiss CD-1 mouse assessed as motor impairment at 30 mg/kg, ip using rod revolving at 6, 18, or 24 rpm after 60 mins by rotarod test; type: organism-based; conditions: in vivo, 1 h
How it was run: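 Rotarod test in mice given 30 mg/kg intraperitoneally, the dose used in the water maze tests. Motor performance recorded at rod speeds of 6, 18 and 24 rpm.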

[13] = Apparent permeability across apical to basolateral side in human Caco2 cells at 100 uM after 20 mins by fluorescein dye based HPLC-UV analysis; type: ADME, cell-based; conditions: Caco-2
How it was run: (§3)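 Caco-2 permeability (Papp) was measured bidirectionally, absorptive apical-to-basolateral and eliminatory basolateral-to-apical. The efflux ratio was calculated as Papp(B–A)/Papp(A–B).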

Mus musculus [14] = assay: Reversal of scopolamine-induced hyperlocomotion in C57BL/6J mouse assessed as speed of swimming at 30 mg/kg, ip administered 60 mins prior to test post scopolamine challenge measured on day 7 by Morris water maze test (reference value: 0.20 meter/s); type: functional
[15] = Stability of the compound in human plasma assessed as compound remaining at 1 uM after 120 mins by HPLC-MS/MS analysis; type: ADME, cell-free; conditions: read-out: Stability
in vitro [16] = conditions: human, HepG2 cells
[17] = Apparent permeability across basolateral to apical side in human Caco2 cells at 100 uM after 20 mins by fluorescein dye based HPLC-UV analysis; type: ADME, cell-based; conditions: Caco-2
How it was run: as §3

[18] = Ratio of drug level in brain to plasma in Wistar Han rat at 10 mg/kg, ip after 1 hr by LC-MS/MS analysis; type: ADME, organism-based; conditions: read-out: BPR
How it was run: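 Rats received a single intraperitoneal injection of 10 mg/kg. Brain tissue (µg/kg) and blood plasma (µg/L) concentrations were measured 1 h later and reported as mean ±SEM. The brain-to-plasma ratio was calculated from these concentrations.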

Mus musculus [19] = assay: Toxicity in Albino Swiss CD-1 mouse assessed as reduction in locomotor activity by measuring number of light beam crossings at 30 mg/kg, ip measured at 24 to 30 mins post dose; type: organism-based; conditions: in vivo
How it was run: as §2

[20] = Drug metabolism in cryopreserved human hepatocytes assessed as (+/-)-N-((1-(2,3-Dihydro-1H-inden-2-yl)piperidin-3-yl)methyl)-N-(2-(methylamino)ethyl)-2-naphthamide dihydrochloride formation at 1 uM after 120 mins by HPLC-MS/MS analysis; type: ADME, cell-based, Hepatocyte; conditions: 2 h
How it was run: as §1

[21] = Half life in cryopreserved human hepatocytes at 1 uM after 120 mins by HPLC-MS/MS analysis; type: ADME, cell-based, Hepatocyte
How it was run: as §1

[22] = Drug uptake in Wistar Han rat plasma at 10 mg/kg, ip after 1 hr by LC-MS/MS analysis; type: ADME, organism-based
[23] = Half life in human plasma at 1 uM by HPLC-MS/MS analysis; type: ADME, cell-free
Brain = conditions: rat, in vivo, ip, 10 mg/kg, 1 h
Cholinesterase [24] = molecular target: T1, Cholinesterase; conditions: 5 to 10 nM
Mus musculus [25] = assay: Reversal of scopolamine-induced hyperlocomotion in C57BL/6J mouse assessed as speed of swimming at 10 mg/kg, ip administered 60 mins prior to test post scopolamine challenge measured on day 7 by Morris water maze test (reference value: 0.20 meter/s); type: functional
[26] = Efflux ratio of apparent permeability from basolateral to apical side over apical to basolateral side in human Caco2 cells; type: ADME, cell-based; conditions: Caco-2

**Q.** With `O=c1cc(C(F)(F)F)c2ccc(O)cc2o1` as the compound, how does the Stability [1] read?
**A.** Unstable

**Q.** With `c1ccc2c(NCCCCCCCNc3c4c(nc5ccccc35)CCCC4)c3c(nc2c1)CCCC3` as the compound, how does the Ki (Cholinesterase [2]) read?
**A.** 0.163 nM

**Q.** For `COCCN(CC1CCN(Cc2ccccc2)CC1)C(=O)c1ccc2ccccc2c1`, which IC50 (Cholinesterase [3]) is on record?
**A.** 702 nM

**Q.** What about the IC50 (Acetylcholinesterase) of the same compound?
**A.** > 10 µM

**Q.** Which inhibition [4] does the source give for `COCCN(CC1CCCN(Cc2ccccc2)C1)S(=O)(=O)c1ccc2ccccc2c1` (configuration not stated) here?
**A.** Active

**Q.** What about the IC50 (Acetylcholinesterase) of the same compound?
**A.** > 10 µM

**Q.** What does the source list for `COc1cc2c(cc1OC)C(=O)C(CC1CCN(Cc3ccccc3)CC1)C2` (configuration not stated)?
**A.** Activity (Mus musculus [5]): Active; Activity (Mus musculus [6]): Active

**Q.** What does the source list for `COCCN(CC1CCCN(Cc2ccccc2)C1)C(=O)c1ccc2ccccc2c1` (racemic)?
**A.** IC50 (Cholinesterase [3]): 230 nM; IC50 (Acetylcholinesterase): > 10 µM

**Q.** With `COCCN(CC1CCCN(C2Cc3ccccc3C2)C1)C(=O)c1ccc2cc(Br)ccc2c1` (racemic) as the compound, how does the IC50 (Cholinesterase [3]) read?
**A.** 410 nM

**Q.** What about the IC50 (Acetylcholinesterase) of the same compound?
**A.** > 10 µM

**Q.** What does the source list for `CNCCN(CC1CCCN(C2Cc3ccccc3C2)C1)C(=O)c1ccc2ccccc2c1.Cl.Cl` (racemic)?
**A.** Drug metabolism [7]: Metabolite_Detected; IC50 (Cholinesterase [3]): 18 nM

**Q.** Which IC50 (Cholinesterase [3]) does the source give for `O=C(NCC1CCCN(Cc2ccccc2)C1)c1ccc2ccccc2c1` (racemic) here?
**A.** 1440 nM

**Q.** And the IC50 (Acetylcholinesterase)?
**A.** > 10 µM

**Q.** For `O=C(NCC1CCCN(C2Cc3ccccc3C2)C1)c1cccc2ccccc12` (racemic), which IC50 (Cholinesterase [3]) is on record?
**A.** 67 nM

**Q.** What about the IC50 (Acetylcholinesterase) of the same compound?
**A.** > 10 µM

**Q.** Which results are given for `O=C(NCC1CCCN(Cc2nc3ccccc3s2)C1)c1ccc2ccccc2c1` (racemic)?
**A.** IC50 (Cholinesterase [3]): 632 nM; IC50 (Acetylcholinesterase): > 10 µM

**Q.** Which fraction unbound at 4 h, 10 µM [8] does the source give for `CN(C)CCN(CC1CCCN(C2Cc3ccccc3C2)C1)C(=O)c1ccc2ccccc2c1.Cl` (racemic) here?
**A.** 0.07

**Q.** What about the CC50 at 48 h (in vitro [9]) of the same compound?
**A.** 6.63 µM

**Q.** And the “CLH(app)” value [10]?
**A.** < 8.2 µL/min

**Q.** What about the Activity (Mus musculus [11]) of the same compound?
**A.** Non-Toxic

**Q.** What about the Activity (Mus musculus [12]) of the same compound?
**A.** Non-Toxic

**Q.** And the Papp A→B at 20 min, 100 µM [13]?
**A.** 28 ×10⁻⁶ cm/s

**Q.** What about the Activity (Mus musculus [14]) of the same compound?
**A.** 0.18 meter/s

**Q.** What about the remaining at 2 h, 1 µM [15] of the same compound?
**A.** 76%

**Q.** What about the CC50 at 24 h (in vitro [16]) of the same compound?
**A.** 33.9 µM

**Q.** And the Papp B→A at 20 min, 100 µM [17]?
**A.** 46.1 ×10⁻⁶ cm/s

**Q.** And the Kp at 1 h [18]?
**A.** 1.47

**Q.** What about the Activity (Mus musculus [19]) of the same compound?
**A.** Toxic

**Q.** What about the Drug metabolism [20] of the same compound?
**A.** Metabolite_Detected

**Q.** And the half-life at 1 µM [21]?
**A.** > 120 min

**Q.** And the concentration at 1 h [22]?
**A.** 169 ng/mL

**Q.** And the half-life at 1 µM [23]?
**A.** > 120 min

**Q.** What about the Drug uptake (Brain) of the same compound?
**A.** 248 µg/kg

**Q.** For `CN(C)CCN(CC1CCCN(C2Cc3ccccc3C2)C1)C(=O)c1ccc2ccccc2c1` (racemic), which IC50 (Acetylcholinesterase) is on record?
**A.** > 10 µM

**Q.** What does the source list for `COCCCN(CC1CCCN(C2Cc3ccccc3C2)C1)C(=O)c1ccc2ccccc2c1` (racemic)?
**A.** IC50 (Cholinesterase [3]): 38.2 nM; IC50 (Acetylcholinesterase): > 10 µM

**Q.** For `COCCN(CC1CCCN(C2Cc3ccccc3C2)C1)C(=O)c1ccc2ccccc2c1` (single isomer, unassigned; (+)), which deltaG (Cholinesterase [24]) is on record?
**A.** -49.9 kJ/mol

**Q.** For `COc1cc2c(cc1OC)C(=O)C(CC1CCN(Cc3ccccc3)CC1)C2.Cl` (configuration not stated) [DONEPEZIL HYDROCHLORIDE], which Activity (Mus musculus [25]) is on record?
**A.** 0.15 meter/s

**Q.** With `COc1cc2c(cc1OC)C(=O)C(CC1CCN(Cc3ccccc3)CC1)C2` (configuration not stated) [DONEPEZIL] as the compound, how does the concentration at 1 h [22] read?
**A.** 2 to 300 ng/mL

**Q.** Which Stability [1] does the source give for `CCN(CC)CCN1C(=O)CN=C(c2ccccc2F)c2cc(Cl)ccc21` [FLURAZEPAM] here?
**A.** Unstable

**Q.** Which Papp A→B at 20 min, 100 µM [13] does the source give for `COC(=O)c1ccccc1-c1c2ccc(=N)cc-2oc2cc(N)ccc12.Cl` [RHODAMINE123] here?
**A.** 1.1 ×10⁻⁶ cm/s

**Q.** And the Papp B→A at 20 min, 100 µM [17]?
**A.** 7.7 ×10⁻⁶ cm/s

**Q.** What about the efflux ratio [26] of the same compound?
**A.** 7.3
